{"source": "ChEMBL document CHEMBL2396604", "about": "“Synthesis and structure activity relationship of tetrahydroisoquinoline-based potentiators of GluN2C and GluN2D containing N-methyl-D-aspartate receptors” (J Med Chem, 2013)", "key": {"[1]": {"biological_target": "Glutamate NMDA receptor; Grin1/Grin2c (Rattus norvegicus, UniProt P35439+Q00961)", "test": "Activity at rat recombinant GluN1/GluN2C receptor assessed as potentiation of glycine/glutamate-induced activation by two-electrode voltage clamp technique", "assay_type": "protein-complex assay"}, "[2]": {"biological_target": "Muscarinic acetylcholine receptor M3 (Homo sapiens) (UniProt P20309)", "test": "Inhibition of M3 receptor (unknown origin) at 5 uM by psychoactive drug screening programme assay", "outline": "(§1)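 Radioligand binding screen run by PDSP. Displacement of ligand binding was measured with test compound at 5 µM, n=4 per target.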"}, "[3]": {"biological_target": "Sodium-dependent noradrenaline transporter (Homo sapiens) (UniProt P23975)", "test": "Inhibition of norepinephrine transporter (unknown origin) at 5 uM by psychoactive drug screening programme assay", "outline": "as §1"}, "[4]": {"biological_target": "Muscarinic acetylcholine receptor M1 (Homo sapiens) (UniProt P11229)", "sequence (P11229 whole entry)": "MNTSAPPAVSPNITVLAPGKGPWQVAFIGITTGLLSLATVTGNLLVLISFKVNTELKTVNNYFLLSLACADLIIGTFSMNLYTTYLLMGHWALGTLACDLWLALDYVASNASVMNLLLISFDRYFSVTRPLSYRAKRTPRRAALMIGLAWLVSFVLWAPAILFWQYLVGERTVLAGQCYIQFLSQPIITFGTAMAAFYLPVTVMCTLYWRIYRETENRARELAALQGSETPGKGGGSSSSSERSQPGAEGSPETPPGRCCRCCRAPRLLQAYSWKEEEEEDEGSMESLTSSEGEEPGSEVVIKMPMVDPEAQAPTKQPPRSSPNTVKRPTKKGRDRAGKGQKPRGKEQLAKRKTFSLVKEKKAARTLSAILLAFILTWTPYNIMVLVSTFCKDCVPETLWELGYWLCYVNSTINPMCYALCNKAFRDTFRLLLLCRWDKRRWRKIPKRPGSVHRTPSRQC", "test": "Inhibition of M1 receptor (unknown origin) at 5 uM by psychoactive drug screening programme assay", "outline": "as §1"}, "[5]": {"biological_target": "5-hydroxytryptamine receptor 2C (Homo sapiens) (UniProt P28335)", "test": "Inhibition of serotonin 5-HT2C receptor (unknown origin) at 5 uM by psychoactive drug screening programme assay", "outline": "as §1"}, "Homo sapiens": {"species": "Homo sapiens", "test": "Inhibition of sigma2 receptor (unknown origin) at 5 uM by psychoactive drug screening programme assay"}, "[6]": {"biological_target": "Glutamate receptor 2 (Rattus norvegicus) (UniProt P19491)", "sequence (P19491 whole entry, the tested form may be a part)": "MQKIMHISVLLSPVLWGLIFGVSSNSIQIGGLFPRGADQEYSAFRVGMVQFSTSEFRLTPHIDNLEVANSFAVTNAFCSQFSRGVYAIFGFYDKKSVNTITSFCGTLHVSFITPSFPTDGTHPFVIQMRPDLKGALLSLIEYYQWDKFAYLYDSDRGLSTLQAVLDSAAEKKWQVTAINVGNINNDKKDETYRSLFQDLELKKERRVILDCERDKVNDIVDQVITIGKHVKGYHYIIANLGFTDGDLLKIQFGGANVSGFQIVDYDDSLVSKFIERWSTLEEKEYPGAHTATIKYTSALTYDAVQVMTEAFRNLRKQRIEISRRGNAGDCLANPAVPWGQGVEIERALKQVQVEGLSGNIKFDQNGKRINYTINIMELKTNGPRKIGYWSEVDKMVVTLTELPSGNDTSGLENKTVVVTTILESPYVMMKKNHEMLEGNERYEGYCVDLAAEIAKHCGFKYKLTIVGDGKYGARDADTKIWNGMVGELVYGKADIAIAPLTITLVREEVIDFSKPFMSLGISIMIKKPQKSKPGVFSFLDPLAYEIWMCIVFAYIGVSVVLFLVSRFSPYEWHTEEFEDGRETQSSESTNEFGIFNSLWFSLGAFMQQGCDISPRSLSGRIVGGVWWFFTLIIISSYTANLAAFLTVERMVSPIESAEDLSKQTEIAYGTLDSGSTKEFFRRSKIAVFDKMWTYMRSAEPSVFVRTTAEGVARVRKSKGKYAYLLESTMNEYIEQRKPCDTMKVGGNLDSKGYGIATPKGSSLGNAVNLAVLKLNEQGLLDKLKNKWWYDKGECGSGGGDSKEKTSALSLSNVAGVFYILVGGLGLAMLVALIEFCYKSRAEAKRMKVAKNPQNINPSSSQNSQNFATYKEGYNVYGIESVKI", "test": "Activity at rat recombinant GluA2 receptor expressed in Xenopus oocytes assessed as effect on glutamate-induced response at 3 uM by two-electrode voltage clamp technique relative to control", "assay_type": "cell-based", "conditions": "Oocyte", "outline": "(§2)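 Two-electrode voltage clamp of Xenopus oocytes injected with 1–5 ng cRNA and kept in Barth's solution at 15°C for 2–5 days. Oocytes were perfused with 90 mM NaCl, 1.0 KCl, 0.5 BaCl2, 0.005 EDTA, 10 HEPES, pH 7.4, 23°C, and held at -40 mV. Compound was co-applied at 3 µM with agonist from 20 mM DMSO stocks, final DMSO 0.05–0.5%.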"}, "[7]": {"biological_target": "Kappa-type opioid receptor (Homo sapiens, UniProt P41145)", "sequence (P41145 whole entry)": "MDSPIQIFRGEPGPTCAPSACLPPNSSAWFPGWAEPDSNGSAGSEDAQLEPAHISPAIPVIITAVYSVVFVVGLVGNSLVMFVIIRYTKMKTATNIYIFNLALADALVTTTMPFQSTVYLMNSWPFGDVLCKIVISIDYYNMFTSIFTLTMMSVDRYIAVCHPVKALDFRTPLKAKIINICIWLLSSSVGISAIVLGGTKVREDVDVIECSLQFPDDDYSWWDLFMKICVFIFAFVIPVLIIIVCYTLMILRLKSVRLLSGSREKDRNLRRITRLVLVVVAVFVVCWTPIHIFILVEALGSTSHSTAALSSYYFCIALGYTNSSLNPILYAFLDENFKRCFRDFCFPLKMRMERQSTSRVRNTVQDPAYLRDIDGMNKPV", "test": "Inhibition of kappa opioid receptor (unknown origin) by psychoactive drug screening programme assay"}, "Oocyte": {"test_system": "Oocyte", "test": "Activity at mouse recombinant alpha1beta1gammadelta nAChR expressed in Xenopus oocytes assessed as effect on acetylcholine-induced activation at 3 uM by two-electrode voltage clamp technique relative to control", "assay_type": "cell-based", "outline": "as §2"}, "[8]": {"biological_target": "Ionotropic glutamate receptor kainate 2/5 (Rattus norvegicus) (UniProt P42260+Q63273)", "test": "Activity at rat recombinant GluK2/GluK5 receptor expressed in Xenopus oocytes assessed as effect on glutamate-induced response at 3 uM by two-electrode voltage clamp technique relative to control", "assay_type": "cell-based", "conditions": "Oocyte", "outline": "as §2"}, "[9]": {"biological_target": "Glycine receptor subunit alpha-1 (Rattus norvegicus) (UniProt P07727)", "sequence (P07727 whole entry)": "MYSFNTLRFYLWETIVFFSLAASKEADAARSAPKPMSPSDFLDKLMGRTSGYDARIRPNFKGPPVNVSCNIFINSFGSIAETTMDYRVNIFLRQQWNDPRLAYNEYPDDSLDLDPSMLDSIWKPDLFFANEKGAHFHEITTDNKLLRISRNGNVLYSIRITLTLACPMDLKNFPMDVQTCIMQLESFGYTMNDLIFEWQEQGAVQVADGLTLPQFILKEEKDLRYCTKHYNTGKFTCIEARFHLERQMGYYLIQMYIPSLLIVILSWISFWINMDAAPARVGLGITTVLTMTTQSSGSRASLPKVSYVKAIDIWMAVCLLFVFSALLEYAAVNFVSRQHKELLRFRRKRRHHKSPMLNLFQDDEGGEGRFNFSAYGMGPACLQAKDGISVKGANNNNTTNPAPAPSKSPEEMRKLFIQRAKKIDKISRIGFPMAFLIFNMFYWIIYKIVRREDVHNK", "test": "Activity at rat recombinant glycine alpha1 receptor expressed in Xenopus oocytes assessed as effect on glycine-induced activation at 3 uM by two-electrode voltage clamp technique relative to control", "assay_type": "cell-based", "conditions": "Oocyte", "outline": "as §2"}, "[10]": {"biological_target": "D(1B) dopamine receptor (Homo sapiens) (UniProt P21918)", "test": "Inhibition of dopamine D5 receptor (unknown origin) at 5 uM by psychoactive drug screening programme assay", "outline": "as §1"}, "[11]": {"biological_target": "Mu-type opioid receptor (Homo sapiens) (UniProt P35372)", "test": "Inhibition of mu opioid receptor (unknown origin) at 5 uM by psychoactive drug screening programme assay", "outline": "as §1"}, "[12]": {"biological_target": "P2X purinoceptor 2 (Homo sapiens) (UniProt Q9UBL9)", "test": "Activity at human recombinant purinergic P2X2 receptor expressed in Xenopus oocytes assessed as effect on ATP-induced activation at 3 uM by two-electrode voltage clamp technique relative to control", "assay_type": "cell-based", "conditions": "Oocyte", "outline": "as §2"}, "[13]": {"biological_target": "Glutamate NMDA receptor; Grin1/Grin2a (Rattus norvegicus) (UniProt P35439+Q00959)", "test": "Activity at rat recombinant GluN1/GluN2A receptor expressed in Xenopus oocytes assessesed as effect of glycine/glutamate-induced response at 3 uM by two-electrode voltage clamp technique relative to control", "assay_type": "cell-based", "conditions": "Oocyte", "outline": "as §2"}, "[14]": {"biological_target": "Neuronal acetylcholine receptor subunit alpha-7 (Homo sapiens) (UniProt P36544)", "sequence (P36544 whole entry)": "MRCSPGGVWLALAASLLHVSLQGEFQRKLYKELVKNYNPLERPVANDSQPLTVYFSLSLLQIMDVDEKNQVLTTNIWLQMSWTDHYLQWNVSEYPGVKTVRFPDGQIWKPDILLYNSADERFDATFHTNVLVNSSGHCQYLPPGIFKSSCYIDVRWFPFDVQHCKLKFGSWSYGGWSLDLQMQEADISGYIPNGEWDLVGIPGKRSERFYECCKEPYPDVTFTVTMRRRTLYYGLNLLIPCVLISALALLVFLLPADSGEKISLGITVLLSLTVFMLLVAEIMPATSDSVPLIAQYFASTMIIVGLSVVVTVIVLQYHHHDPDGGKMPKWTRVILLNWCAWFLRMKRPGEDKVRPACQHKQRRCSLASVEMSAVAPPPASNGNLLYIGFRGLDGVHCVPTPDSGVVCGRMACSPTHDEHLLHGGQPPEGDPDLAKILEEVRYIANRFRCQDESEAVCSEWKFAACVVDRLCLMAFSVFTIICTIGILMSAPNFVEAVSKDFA", "test": "Activity at human recombinant alpha7 nAChR expressed in Xenopus oocytes assessed as effect on acetylcholine-induced activation at 3 uM by two-electrode voltage clamp technique relative to control", "assay_type": "cell-based", "conditions": "Oocyte", "outline": "as §2"}, "[15]": {"biological_target": "5-hydroxytryptamine receptor 6 (Homo sapiens) (UniProt P50406)", "test": "Inhibition of serotonin 5-HT6 receptor (unknown origin) at 5 uM by psychoactive drug screening programme assay"}, "[16]": {"biological_target": "5-hydroxytryptamine receptor 7 (Homo sapiens) (UniProt P34969)", "sequence (P34969 whole entry)": "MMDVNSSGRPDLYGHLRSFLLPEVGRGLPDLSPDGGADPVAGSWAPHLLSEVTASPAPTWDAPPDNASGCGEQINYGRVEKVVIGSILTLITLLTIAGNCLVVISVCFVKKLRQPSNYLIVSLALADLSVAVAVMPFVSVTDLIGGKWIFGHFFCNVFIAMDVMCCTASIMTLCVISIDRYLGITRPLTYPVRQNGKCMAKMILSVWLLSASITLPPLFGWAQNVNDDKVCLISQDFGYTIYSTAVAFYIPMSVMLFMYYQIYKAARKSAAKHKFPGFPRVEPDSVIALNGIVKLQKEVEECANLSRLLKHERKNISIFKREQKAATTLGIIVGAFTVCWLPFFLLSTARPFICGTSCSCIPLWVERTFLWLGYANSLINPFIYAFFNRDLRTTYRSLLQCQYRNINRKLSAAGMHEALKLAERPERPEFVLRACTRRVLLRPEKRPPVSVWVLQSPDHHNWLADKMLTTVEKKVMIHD", "test": "Inhibition of serotonin 5-HT7 receptor (unknown origin) at 5 uM by psychoactive drug screening programme assay"}, "[17]": {"biological_target": "Neuronal acetylcholine receptor; alpha3/beta4 (Homo sapiens) (UniProt P30926+P32297)", "test": "Activity at human recombinant alpha3beta4 nAChR expressed in Xenopus oocytes assessed as effect on acetylcholine-induced activation at 3 uM by two-electrode voltage clamp technique relative to control", "assay_type": "cell-based", "conditions": "Oocyte", "outline": "as §2"}, "[18]": {"biological_target": "D(2) dopamine receptor (Homo sapiens) (UniProt P14416)", "test": "Inhibition of dopamine D2 receptor (unknown origin) at 5 uM by psychoactive drug screening programme assay", "outline": "as §1"}, "[19]": {"biological_target": "Histamine H2 receptor (Homo sapiens) (UniProt P25021)", "test": "Inhibition of H2 histamine receptor (unknown origin) at 5 uM by psychoactive drug screening programme assay", "outline": "as §1"}, "[20]": {"biological_target": "Muscarinic acetylcholine receptor M5 (Homo sapiens) (UniProt P08912)", "sequence (P08912 whole entry)": "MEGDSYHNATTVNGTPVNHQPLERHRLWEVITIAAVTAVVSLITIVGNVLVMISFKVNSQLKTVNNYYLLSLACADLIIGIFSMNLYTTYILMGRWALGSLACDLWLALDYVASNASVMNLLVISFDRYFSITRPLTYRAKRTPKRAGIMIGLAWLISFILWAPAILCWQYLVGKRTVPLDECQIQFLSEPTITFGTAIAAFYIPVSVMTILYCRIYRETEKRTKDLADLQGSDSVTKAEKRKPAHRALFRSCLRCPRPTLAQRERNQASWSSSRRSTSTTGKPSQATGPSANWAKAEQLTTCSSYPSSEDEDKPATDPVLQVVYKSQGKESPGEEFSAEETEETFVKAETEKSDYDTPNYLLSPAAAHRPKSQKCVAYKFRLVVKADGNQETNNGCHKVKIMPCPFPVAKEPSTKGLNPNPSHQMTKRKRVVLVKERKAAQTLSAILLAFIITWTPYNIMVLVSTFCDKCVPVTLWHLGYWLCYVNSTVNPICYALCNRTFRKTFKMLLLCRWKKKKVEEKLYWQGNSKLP", "test": "Inhibition of M5 receptor (unknown origin) at 5 uM by psychoactive drug screening programme assay", "outline": "as §1"}, "[21]": {"biological_target": "Beta-2 adrenergic receptor (Homo sapiens) (UniProt P07550)", "test": "Inhibition of adrenergic beta2 receptor (unknown origin) at 5 uM by psychoactive drug screening programme assay", "outline": "as §1"}, "[22]": {"biological_target": "Alpha-2C adrenergic receptor (Homo sapiens) (UniProt P18825)", "test": "Inhibition of adrenergic alpha2C receptor (unknown origin) at 5 uM by psychoactive drug screening programme assay", "outline": "as §1"}, "[23]": {"biological_target": "Gamma-aminobutyric acid receptor subunit rho-1 (Homo sapiens) (UniProt P24046)", "sequence (P24046 whole entry)": "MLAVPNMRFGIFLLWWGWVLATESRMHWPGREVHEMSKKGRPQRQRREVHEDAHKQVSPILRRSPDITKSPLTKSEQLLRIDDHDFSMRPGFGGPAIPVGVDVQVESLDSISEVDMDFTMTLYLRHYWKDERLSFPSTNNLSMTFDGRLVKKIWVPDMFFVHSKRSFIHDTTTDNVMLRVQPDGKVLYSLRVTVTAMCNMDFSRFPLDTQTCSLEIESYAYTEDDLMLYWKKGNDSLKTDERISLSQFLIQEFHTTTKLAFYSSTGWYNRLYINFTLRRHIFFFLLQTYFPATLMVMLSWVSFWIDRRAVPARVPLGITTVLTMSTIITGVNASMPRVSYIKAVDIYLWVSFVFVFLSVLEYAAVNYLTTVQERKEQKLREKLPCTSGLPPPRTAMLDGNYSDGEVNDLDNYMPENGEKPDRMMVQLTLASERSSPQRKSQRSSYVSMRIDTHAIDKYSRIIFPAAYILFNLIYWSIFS", "test": "Activity at human recombinant GABA(C) receptor expressed in Xenopus oocytes assessed as effect on GABA-induced activation at 3 uM by two-electrode voltage clamp technique relative to control", "assay_type": "cell-based", "conditions": "Oocyte", "outline": "as §2"}, "[24]": {"biological_target": "Alpha-1B adrenergic receptor (Homo sapiens) (UniProt P35368)", "test": "Inhibition of adrenergic alpha1B receptor (unknown origin) at 5 uM by psychoactive drug screening programme assay", "outline": "as §1"}, "[25]": {"biological_target": "5-hydroxytryptamine receptor 3A (Homo sapiens) (UniProt P46098)", "test": "Inhibition of serotonin 5-HT3 receptor (unknown origin) at 5 uM by psychoactive drug screening programme assay"}, "[26]": {"biological_target": "Glutamate receptor ionotropic, kainate 2 (Rattus norvegicus) (UniProt P42260)", "test": "Activity at rat recombinant GluK2 receptor expressed in Xenopus oocytes assessed as effect on glutamate-induced response at 3 uM by two-electrode voltage clamp technique relative to control", "assay_type": "cell-based", "conditions": "Oocyte", "outline": "as §2"}, "[27]": {"biological_target": "Histamine H1 receptor (Homo sapiens) (UniProt P35367)", "sequence (P35367 whole entry)": "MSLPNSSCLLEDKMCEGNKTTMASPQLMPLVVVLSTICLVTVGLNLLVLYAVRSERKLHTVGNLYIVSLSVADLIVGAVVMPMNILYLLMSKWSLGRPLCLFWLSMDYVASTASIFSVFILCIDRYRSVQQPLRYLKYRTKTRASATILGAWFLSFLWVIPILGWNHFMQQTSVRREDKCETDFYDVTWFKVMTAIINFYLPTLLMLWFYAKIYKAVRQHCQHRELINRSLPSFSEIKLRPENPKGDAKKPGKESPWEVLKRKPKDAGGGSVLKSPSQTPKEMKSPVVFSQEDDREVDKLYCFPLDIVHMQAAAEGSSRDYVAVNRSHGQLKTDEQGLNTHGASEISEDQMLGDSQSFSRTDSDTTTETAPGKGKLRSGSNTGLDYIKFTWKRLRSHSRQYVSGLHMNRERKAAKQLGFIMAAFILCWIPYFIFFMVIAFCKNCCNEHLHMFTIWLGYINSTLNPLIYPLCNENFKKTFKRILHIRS", "test": "Inhibition of H1 histamine receptor (unknown origin) at 5 uM by psychoactive drug screening programme assay", "outline": "as §1"}, "[28]": {"biological_target": "5-hydroxytryptamine receptor 1D (Homo sapiens) (UniProt P28221)", "test": "Inhibition of serotonin 5-HT1D receptor (unknown origin) at 5 uM by psychoactive drug screening programme assay", "outline": "as §1"}}}
{"smiles": "COc1ccc(OCC2c3ccc(OCc4ccccc4)cc3CCN2C(=O)c2cccc(Br)c2)cc1", "note": "(stereo not given)", "values": [{"measurement": "EC50", "setting": "[1]", "value": 300, "unit": "nM"}, {"measurement": "inhibition", "setting": "[2]", "value": "< 50", "unit": "%"}, {"measurement": "inhibition", "setting": "[3]", "value": "< 50", "unit": "%"}, {"measurement": "inhibition", "setting": "[4]", "value": "< 50", "unit": "%"}, {"measurement": "inhibition", "setting": "[5]", "value": "< 50", "unit": "%"}, {"measurement": "inhibition", "setting": "Homo sapiens", "value": "< 50", "unit": "%"}, {"measurement": "Activity", "setting": "[6]", "value": 97, "unit": "%"}, {"measurement": "Ki", "setting": "[7]", "value": "> 5000", "unit": "nM"}, {"measurement": "Activity", "setting": "Oocyte", "value": 105, "unit": "%"}, {"measurement": "Activity", "setting": "[8]", "value": 103, "unit": "%"}, {"measurement": "Activity", "setting": "[9]", "value": 91, "unit": "%"}, {"measurement": "inhibition", "setting": "[10]", "value": "< 50", "unit": "%"}, {"measurement": "inhibition", "setting": "[11]", "value": "< 50", "unit": "%"}, {"measurement": "Activity", "setting": "[12]", "value": 94, "unit": "%"}, {"measurement": "Activity", "setting": "[13]", "value": 105, "unit": "%"}, {"measurement": "Activity", "setting": "[14]", "value": 90, "unit": "%"}, {"measurement": "inhibition", "setting": "[15]", "value": "< 50", "unit": "%"}, {"measurement": "inhibition", "setting": "[16]", "value": "< 50", "unit": "%"}, {"measurement": "Activity", "setting": "[17]", "value": 95, "unit": "%"}, {"measurement": "inhibition", "setting": "[18]", "value": "< 50", "unit": "%"}, {"measurement": "inhibition", "setting": "[19]", "value": "< 50", "unit": "%"}, {"measurement": "inhibition", "setting": "[20]", "value": "< 50", "unit": "%"}, {"measurement": "inhibition", "setting": "[21]", "value": "< 50", "unit": "%"}, {"measurement": "inhibition", "setting": "[22]", "value": "< 50", "unit": "%"}, {"measurement": "Activity", "setting": "[23]", "value": 99, "unit": "%"}, {"measurement": "inhibition", "setting": "[24]", "value": "< 50", "unit": "%"}, {"measurement": "inhibition", "setting": "[25]", "value": "< 50", "unit": "%"}, {"measurement": "Activity", "setting": "[26]", "value": 98, "unit": "%"}, {"measurement": "inhibition", "setting": "[27]", "value": "< 50", "unit": "%"}, {"measurement": "inhibition", "setting": "[28]", "value": "< 50", "unit": "%"}]}
